The record followed here is ChEMBL document CHEMBL1127730, “Bicyclic hydantoins with a bridgehead nitrogen. Comparison of anticonvulsant activities with binding to the neuronal voltage-dependent sodium channel” (J Med Chem, 1994).

The source made the active and inactive calls. The rule behind the calls is not given here. Bounds are passed on as bounds.

One may read the logP as the decadic logarithm of the partition coefficient of the neutral form, usually between octanol and water. Read a low logP as lower lipophilicity. The term TD50 denotes the 50% point of the dose-response relation for the toxic effect studied. Low values mean harm at a small dose, high ones harm only at a large dose. As usually defined, the IC50 is the concentration that gives 50% inhibition. A higher IC50 goes with a need for much substance. As a reminder, the ED50 is the dose at which the effect has come halfway, by size or by number of responders.

For series [1], the system named is Mus musculus. Briefly: Anticonvulsant activity was measured as inhibition of convulsions by rotarod test in Phase-I by intraperitoneal administration in mice. The class given is functional. A digest of the protocol:
(§1)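 Mice dosed ip and tested 30 min later. Phase I screen is qualitative: maximal electroshock and subcutaneous metrazol (scMet) seizure tests, plus a rotorod test for neurotoxicity. Reported as the best active dose in mg/kg, with animals protected (or toxic) over the number tested. Run by the NINDS Antiepileptic Drug Development Program.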

In series [2] the test system is Mus musculus. Briefly: Anticonvulsant activity was measured as inhibition of convulsions by subcutaneous administration in mice. The class given is functional. A digest of the protocol:
as §1

The subject of series [3] is Mus musculus. Briefly: Number of animals protected or toxic compared to number tested maximal electric shock (MES) method in Phase-I by intraperitoneal administration in mice; 1/3. The class given is functional. An outline of the steps:
as §1

The subject of series [4] is Mus musculus. Description: Number of animals protected or toxic compared to number tested rotarod test in Phase-I by intraperitoneal administration in mice; 4/4. The class given is functional. A digest of the protocol:
as §1

In series [5] the test system is Mus musculus. Description: Number of animals protected or toxic compared to number tested in subcutaneous administration in mice; 4/4. Type of series: functional. An outline of the steps:
as §1

Series [6] relates to Mus musculus. Briefly: Anticonvulsant activity was measured as inhibition of convulsions by maximal electric shock (MES) method in Phase-I by intraperitoneal administration in mice. Type of series: functional. An outline of the steps: as §1
Series [7] is described as follows: Partition coefficient (logP). Type of series: physicochemical. The conditions noted are these: octanol/water. A digest of the protocol: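 Calculated rather than measured: the parent-structure log P value is summed with π contributions for the substituents. Both sets of constants come from published tables.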
The subject of series [8] is Mus musculus. Description: Time taken for measure Anticonvulsant activity in Phase -II by intraperitoneal administration in mice. The class given is functional.
The test system of series [9] is Mus musculus. Briefly: Anticonvulsant activity was measured by rotarod test in Phase -II by intraperitoneal administration in mice. Type of series: functional. The conditions noted are these: ip. An outline of the steps:
(§2)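 Phase II quantification in mice dosed ip: ED50 against maximal electroshock seizures and rotorod neurotoxic TD50, both in mg/kg. The 95% confidence intervals are given in brackets. Run by the NINDS Antiepileptic Drug Development Program.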
(The rotarod test checks motor coordination on a turning rod.)

For series [10], the target named is Sodium channel alpha subunits; brain (Types I, II, III) (Rattus norvegicus, UniProt P04775+P04774+P08104). Briefly: Inhibition of binding to sodium channel of rat cerebral cortex. Type of series: tissue-based. An outline of the steps: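 Rat cerebral cortex synaptosomes (~1 mg protein) incubated 40 min at 25 °C with 10 nM [3H]BTX-B, 50 μg/mL scorpion venom and test compound at seven concentrations. Filtration, ice-cold buffer washes, scintillation counting. Nonspecific binding defined with 300 μM veratridine. Triplicate runs with 40 μM DPH control tube. IC50 by Probit analysis, excluding doses giving <10% or >90% inhibition.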

Series [11] has as its system Mus musculus. Description: Number of animals protected or toxic compared to number tested in subcutaneous administration in mice; 3/4. Type of series: functional, organism-based. An outline of the steps: as §1
Series [12] has as its system Mus musculus. Briefly: Number of animals protected or toxic compared to number tested maximal electric shock (MES) method in Phase-I by intraperitoneal administration in mice; 3/3. The class given is functional. A digest of the protocol:
as §1

In series [13] the test system is Mus musculus. Briefly: Number of animals protected or toxic compared to number tested maximal electric shock (MES) method in Phase-I by intraperitoneal administration in mice; 1/1. Type of series: functional. A digest of the protocol: as §1
Series [14] relates to Mus musculus. Description: Anticonvulsant activity was measured by maximal electric shock (MES) method in Phase -II by intraperitoneal administration in mice. The settings on record: ip. The class given is functional. A digest of the protocol: as §2
Series [15] has as its system Mus musculus. Briefly: Number of animals protected or toxic compared to number tested rotarod test in Phase-I by intraperitoneal administration in mice; 8/8. The class given is functional, organism-based. A digest of the protocol:
as §1

Series [16] has as its system Mus musculus. Briefly: Number of animals protected or toxic compared to number tested in subcutaneous administration in mice; 1/1. Type of series: functional. A digest of the protocol:
as §1

Series [17] deals with Mus musculus. Description: Number of animals protected or toxic compared to number tested rotarod test in Phase-I by intraperitoneal administration in mice; 1/4. The class given is functional. A digest of the protocol: as §1

On to `NC(=O)C1(c2ccccc2)CCCCCNC1=O` (stereo not drawn), for which the Activity is 300 mg/kg in the series with Mus musculus [1]; 300 mg/kg in the series on Mus musculus [2]; 1 in the series with Mus musculus [3]; 4 in the series on Mus musculus [4]; 4 in the series on Mus musculus [5]; 100 mg/kg in the series on Mus musculus [6].
On to `CN1C(=O)OC(C)(C)C1=O` [TRIMETHADIONE], for which the logP in series [7] was -0.37. Besides, the Time in the series on Mus musculus [8] amounted to 1 h. Besides, the TD50 with Mus musculus [9] amounted to 810 mg/kg. The compound also registered an IC50 in series [10] above 1000 µM.
Consider `O=C1NC2(c3ccccc3)CCCCN1C2=O` (stereo not drawn), for which the Activity with Mus musculus [1] was 300 mg/kg; with Mus musculus [2], 100 mg/kg; in the series with Mus musculus [11], “Weak activity”; in the series with Mus musculus [6] it was 100 mg/kg; with Mus musculus [12] it was 3. Also, the lipophilicity (logP) in series [7] is 2.01. Moreover, in the series with Mus musculus [4], the result was Active. Moreover, the IC50 in series [10] was 700 µM.
Turning to `CCCCC1(c2ccccc2)NC(=O)N(C)C1=O` (stereo not drawn), the logP in [7] was 3.01. The IC50 in series [10] came out at 285 µM.
For `CCCC1(c2ccccc2)NC(=O)NC1=O` (stereo not drawn), the Activity was found to be 100 mg/kg with Mus musculus [1]; 100 mg/kg in the series on Mus musculus [2]; 1 in the series on Mus musculus [13]; 4 in the series on Mus musculus [4]; 4 in the series with Mus musculus [5]; 30 mg/kg in the series with Mus musculus [6]. The logP in series [7] came out at 1.96. The compound also had an ED50 in the series on Mus musculus [14] of 25 mg/kg. Further, in the series with Mus musculus [8], the Time was found to be 1 h. The compound further registered a TD50 with Mus musculus [9] of 85 mg/kg. Besides, the IC50 in [10] stood at 162 µM.
`O=C1NC(=O)C(c2ccccc2)(c2ccccc2)N1` [PHENYTOIN] came in with a logP in series [7] of 2.46. The compound further returned an ED50 in the series on Mus musculus [14] of 10 mg/kg. This compound also had a Time with Mus musculus [8] of 2 h.
With `O=C1OC2(c3ccccc3)CCCCCN1C2=O` (stereo not drawn), the Activity stood at 100 mg/kg in the series on Mus musculus [1], 100 mg/kg in the series on Mus musculus [2], 100 mg/kg in the series on Mus musculus [6] and 3 in the series with Mus musculus [12]. In addition, the logP in series [7] was 3.05. The compound also showed an ED50 in the series on Mus musculus [14] of 66 mg/kg. For the same compound, the result in the series on Mus musculus [15] and in the series with Mus musculus [16] was Active. This compound gave a Time in the series on Mus musculus [8] of 0.25 h. This compound displayed a TD50 in the series on Mus musculus [9] of 147 mg/kg. The same compound came in with an IC50 in series [10] of 160 µM.
For `CCCCC1(c2ccccc2)NC(=O)NC1=O` (stereo not drawn), the logP in series [7] worked out at 2.46. This compound also yielded an IC50 in [10] of 103 µM.
`CCC1(c2ccccc2)OC(=O)N(C)C1=O` (stereo not drawn): the Activity in the series on Mus musculus [1] is 300 mg/kg; in the series on Mus musculus [2] it was 30 mg/kg; in the series with Mus musculus [13], 1; in the series with Mus musculus [17], 1; in the series with Mus musculus [16] it was 1; with Mus musculus [6], 300 mg/kg. Also, the logP in [7] was determined as 2.65. This compound had a Time with Mus musculus [8] of 0.5 h. Moreover, in the series with Mus musculus [9], the TD50 came out at 504 mg/kg.
On to `O=C1O[C@@]2(c3ccccc3)CCCCN1C2=O`, for which the Activity is above 300 mg/kg in the series with Mus musculus [1], 300 mg/kg in the series on Mus musculus [2], 1 in the series on Mus musculus [16] and above 300 mg/kg in the series with Mus musculus [6]. For the same compound, the logP in series [7] was 2.65.
Take `O=C1NC2(c3ccccc3)CCCCCN1C2=O` (stereo not drawn): the Activity with Mus musculus [1] is 300 mg/kg; with Mus musculus [2], above 300 mg/kg; in the series with Mus musculus [4] it was 4; with Mus musculus [6], 100 mg/kg; with Mus musculus [12], 3. This compound returned a logP in [7] of 2.51. In the series with Mus musculus [14], the ED50 was found to be 86 mg/kg. In the series with Mus musculus [8], this compound had a Time of 0.25 h. Besides, the TD50 in the series on Mus musculus [9] is 124 mg/kg. Also, the IC50 in series [10] amounted to 427 µM.
In [7], `CCCCCC1(c2ccccc2)NC(=O)NC1=O` (stereo not drawn) returned a logP of 2.96. This compound had an IC50 in series [10] of 39 µM.
